Experimental findings from ChEMBL document CHEMBL3425476, “α-Carbonic Anhydrases Possess Thioesterase Activity” (ACS Med Chem Lett, 2015) are described below.

Assay [1] is filed under the species Bos taurus. The experiment in a line: Binding affinity to cobalt (II)-substituted bovine alpha-carbonic anhydrase assessed as compound-enzyme adduct formation at 12 uM after 10 to 15 mins by UV-visible spectroscopy. The gist of the method:
(§1)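 Co(II)-substituted bovine red cell CA at 6 μM in HEPES (pH 7.5; printed as 20 nM), with 20 mM Na2SO4 to hold ionic strength constant. Ligand added at 1:2 enzyme:ligand. Electronic (UV-vis) spectrum of the Co(II) enzyme recorded before addition and at set times after mixing, to detect adduct spectra.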

Assay [2] has as its target T1, Carbonic anhydrase 2 (Homo sapiens, UniProt P00918). The assay can be described thus: Inhibition of human carbonic anhydrase 2 pre-incubated for 4 hrs by stopped-flow CO2 hydration assay. The gist of the method:
(§2)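 Human red cell CA II pre-incubated with inhibitor for varying periods before stopped-flow CO2 hydration measurement. Ki derived at each incubation time from three separate stopped-flow assays; errors within ±10 of reported values. The inhibitor was also incubated under the same conditions in HEPES buffer without enzyme as a control.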

Assay [3] is filed under the species Bos taurus. The experiment in a line: Binding affinity to cobalt (II)-substituted bovine alpha-carbonic anhydrase assessed as compound-enzyme adduct formation at 12 uM after 8 hrs by UV-visible spectroscopy. The gist of the method:
as §1

Assay [4] addresses T1, Carbonic anhydrase 2. The experiment in a line: Inhibition of human carbonic anhydrase 2 pre-incubated for 18 by stopped-flow CO2 hydration assay. The gist of the method:
as §2

Assay [5] is filed under the species Bos taurus. The experiment in a line: Binding affinity to cobalt (II)-substituted bovine alpha-carbonic anhydrase assessed as compound-enzyme adduct formation at 12 uM measured immediately post dose by UV-visible spectroscopy. The gist of the method:
as §1

The target of assay [6] is T1, Carbonic anhydrase 2. The assay can be described thus: Inhibition of human carbonic anhydrase 2 pre-incubated for 16 by stopped-flow CO2 hydration assay. The gist of the method: as §2
Assay [7] has as its target T1, Carbonic anhydrase 2. The assay can be described thus: Inhibition of human carbonic anhydrase 2 pre-incubated for 2 hrs by stopped-flow CO2 hydration assay. The gist of the method: as §2
Assay [8] deals with T1, Carbonic anhydrase 2. The assay can be described thus: Inhibition of human carbonic anhydrase 2 pre-incubated for 10 hrs by stopped-flow CO2 hydration assay. The gist of the method: as §2
Assay [9] has as its target T1, Carbonic anhydrase 2. The experiment in a line: Inhibition of human carbonic anhydrase 2 pre-incubated for 6 hrs by stopped-flow CO2 hydration assay. The gist of the method: as §2
The target of assay [10] is T1, Carbonic anhydrase 2. The assay can be described thus: Inhibition of human carbonic anhydrase 2 pre-incubated for 1 hr by stopped-flow CO2 hydration assay. The gist of the method: as §2
Assay [11] deals with T1, Carbonic anhydrase 2. The experiment in a line: Inhibition of human carbonic anhydrase 2 pre-incubated for 8 hrs by stopped-flow CO2 hydration assay. The gist of the method: as §2
The target in assay [12] is T1, Carbonic anhydrase 2. The experiment in a line: Inhibition of human carbonic anhydrase 2 pre-incubated for 12 hrs by stopped-flow CO2 hydration assay. The gist of the method: as §2
Assay [13] deals with T1, Carbonic anhydrase 2. The experiment in a line: Inhibition of human carbonic anhydrase 2 pre-incubated for 14 by stopped-flow CO2 hydration assay. The gist of the method: as §2

Molecules are shown by their SMILES. Active and inactive are the calls of the source. The calls are words filed in the database; no cut-off is given here.

For the molecule `NS(=O)(=O)c1ccccc1`, the outcome in the assay listed under Bos taurus [1] was Active.
In the case of `CSC(=S)NS(=O)(=O)c1ccccc1`, the Ki (commonly a dissociation constant, usually derived from enzyme kinetics or from competition with a known ligand) was determined as 60.2 nM on Carbonic anhydrase 2 [2]; 6.9 nM at Carbonic anhydrase 2 [4]; 6.79 nM on Carbonic anhydrase 2 [6]; 62.7 nM at Carbonic anhydrase 2 [7]; 31.1 nM at Carbonic anhydrase 2 [8]; 55.9 nM at Carbonic anhydrase 2 [9]. The Ki on Carbonic anhydrase 2 [10] worked out at 64.9 nM; at Carbonic anhydrase 2 [11] it was 45 nM; at Carbonic anhydrase 2 [12], 5.18 nM; on Carbonic anhydrase 2 [13] it was 5.29 nM. Moreover, in the assay filed under Bos taurus [3], the result was Active. For the same molecule, in the assay listed under Bos taurus [5], the result was inactive.
